Assay [1] concerns the target T1, recombinant human Wip1 (1–420) (Homo sapiens, UniProt O15297).
T1 sequence (O15297 1-420): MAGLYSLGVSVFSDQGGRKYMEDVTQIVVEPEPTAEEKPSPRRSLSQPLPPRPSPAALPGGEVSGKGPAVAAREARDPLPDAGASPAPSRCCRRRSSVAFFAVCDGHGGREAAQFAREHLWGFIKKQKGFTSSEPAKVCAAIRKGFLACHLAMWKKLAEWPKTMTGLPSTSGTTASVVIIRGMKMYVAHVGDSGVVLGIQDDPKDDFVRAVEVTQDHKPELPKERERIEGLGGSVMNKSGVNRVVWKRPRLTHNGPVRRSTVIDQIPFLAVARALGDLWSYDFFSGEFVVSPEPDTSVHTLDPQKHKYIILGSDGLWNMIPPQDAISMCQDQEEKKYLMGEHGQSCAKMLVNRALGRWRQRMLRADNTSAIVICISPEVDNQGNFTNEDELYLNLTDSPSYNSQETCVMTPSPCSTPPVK
The assay can be described thus: Wip1 phosphatase activity inhibition assay. It is filed as biochemical. To be noted: for Hill coefficient [n]: variable slope logistic fit of Wip1 inhibition curve.

Assay [2] deals with T2, PPM1A (also called PP2Cα) (Homo sapiens, UniProt P35813).
T2 sequence (P35813 1-382): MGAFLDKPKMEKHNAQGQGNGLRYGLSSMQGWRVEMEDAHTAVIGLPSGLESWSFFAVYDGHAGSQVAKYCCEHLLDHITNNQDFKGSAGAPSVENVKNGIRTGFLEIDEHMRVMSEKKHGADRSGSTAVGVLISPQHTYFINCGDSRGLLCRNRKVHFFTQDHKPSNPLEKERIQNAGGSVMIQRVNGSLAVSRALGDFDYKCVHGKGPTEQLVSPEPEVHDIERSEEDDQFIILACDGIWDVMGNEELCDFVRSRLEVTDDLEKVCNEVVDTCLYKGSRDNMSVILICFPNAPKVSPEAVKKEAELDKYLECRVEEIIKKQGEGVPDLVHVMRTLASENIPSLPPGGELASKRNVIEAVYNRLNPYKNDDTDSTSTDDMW
The assay can be described thus: PPM1A phosphatase specificity assay. It is filed as biochemical. The note with it: up to 100 μM; 8 nM PPM1A, 100 μM human p38α (175–185, 180pT) phosphopeptide. In short, it runs like this:
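Test compound or DMSO is mixed with the phosphopeptide substrate before PPM1A is added. Buffer: 50 mM Tris·HCl pH 7.5, 0.1 mM EGTA, 1 mM DTT, 1 mM CHAPS, 0.1 mg/mL BSA, 30 mM MgCl2. Incubation runs 7 min at 30 °C. Biomol Green stops the reaction, then colour develops 20 min at room temperature. Released phosphate is read at 620 nm against a phosphate standard curve.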

The structures appear in SMILES notation. Values joined by “and” are separate entries in the source; they are usually repeats but may differ in a detail not shown here. Identical values can stand only once.

Take `O=C(Nc1cccc(Cl)c1)c1cccc(C(=O)Nc2ccc(C(=O)Nc3cccc(OP(=O)(O)O)c3)cc2CC2CCCCC2)c1` [Compound 48a, 3-(4-(3-((3-chlorophenyl)carbamoyl)benzamido)-3-(cyclohexylmethyl)benzamido)phenyl dihydrogen phosphate]: the “Hill coefficient [n]” value in assay [1] is 5 and 5.1 ± 0.3. Also, in assay [2], the “inhibitory activity against PPM1A” value was “no inhibitory activity”.
Turning to `O=C(Nc1cccc(OP(=O)(O)O)c1)c1ccc(NC(=O)c2cccc(CNc3cccc(Cl)c3)c2)c(CC2CCCCC2)c1` [Compound 48b, 3-(4-(3-(((3-chlorophenyl)amino)methyl)benzamido)-3-(cyclohexylmethyl)benzamido)phenyl dihydrogen phosphate], in assay [1], the “Hill coefficient [n]” value was found to be 2.3 ± 0.2. Besides, the “inhibitory activity against PPM1A” value in assay [2] is recorded as “no inhibitory activity”.
Consider `O=C(Nc1cccc(Cl)c1)c1cccc(CNc2ccc(C(=O)Nc3cccc(OP(=O)(O)O)c3)cc2CC2CCCCC2)c1` [Compound 40b, 3-(4-((3-((3-chlorophenyl)carbamoyl)benzyl)amino)-3-(cyclohexylmethyl)benzamido)phenyl dihydrogen phosphate], for which the “fold improvement in Wip1 inhibition” value in assay [1] (compared with 22g) was 7 fold. Besides, the “Hill coefficient [n]” value in assay [1] was 1.4 ± 0.1. Moreover, the “inhibitory activity against PPM1A” value in assay [2] is listed as “no inhibitory activity”.

The record behind these values is PMC9664485 (European journal of medicinal chemistry, 2022).
